Data: ChEMBL document CHEMBL1649384, “Synthesis and antiproliferative activity of novel symmetrical alkylthio- and alkylseleno-imidocarbamates” (Eur J Med Chem, 2011)

What was measured:
[1] = tested on: HepG2; experiment: Cytotoxicity against human HepG2 cells after 72 hrs by MTT assay; type: functional; details: HepG2, 72 h; for CC50: read-out: LC50 (the source's name)
Outline: (§1)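 Cells seeded per well: Hep-G2 1×10⁴, HT-29 4×10³, K-562 4×10³, MCF-7 1.2×10⁴, MCF-10A 7×10³, PC-3 2×10³. MCF-10A were grown in supplemented MEBM at 37 °C, 5% CO₂. Five concentrations were tested between 0.01 and 100, with 72 h exposure. Formazan was read by A590. GI₅₀ was taken relative to untreated controls, from at least three independent experiments.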

[2] = Cytotoxicity against human MCF10A cells after 72 hrs by MTT assay; type: cell-based, MCF-10A; details: for GI50 at 72 h: MCF10A cells; for LC50 / TGI: mcf-10a, 72 h; outline: as §1
[3] = tested on: HT-29; experiment: Cytotoxicity against human HT-29 cells after 72 hrs by MTT assay; type: functional; details: HT-29, 72 h; for CC50: read-out: LC50 (the source's name); outline: as §1
[4] = tested on: PC-3; experiment: Cytotoxicity against human PC3 cells after 72 hrs by MTT assay; type: functional; details: PC-3, 72 h; for CC50: read-out: LC50 (the source's name); outline: as §1
[5] = tested on: MCF7; experiment: Cytotoxicity against human MCF7 cells after 72 hrs by MTT assay; type: functional; details: MCF7, 72 h; outline: as §1
[6] = tested on: K562; experiment: Cytotoxicity against human K562 cells after 72 hrs by MTT assay; type: functional; details: K562, 72 h; for CC50: read-out: LC50 (the source's name); outline: as §1

Row | SMILES | GI50 [1] [µM] | TGI [1] [µM] | CC50 [1] [µM] | GI50 at 72 h [2] [µM] | LC50 [2] [µM] | TGI [2] [µM] | GI50 [3] [µM] | TGI [3] [µM] | CC50 [3] [µM] | GI50 [4] [µM] | TGI [4] [µM] | CC50 [4] [µM] | GI50 [5] [µM] | LC50 [5] [µM] | TGI [5] [µM] | GI50 [6] [µM] | TGI [6] [µM] | CC50 [6] [µM]
1 | CS/C(=N\C(=O)c1ccco1)NC(=O)c1ccco1 | > 100 | > 100 | > 100 | 8.22 | 85.69 | 46.52 | 77.1 | > 100 | > 100 | 56.2 | > 100 | > 100 | 56.1 | > 100 | > 100 | 64.8 | > 100 | > 100
2 | O=C(/N=C(/NC(=O)c1cc2ccccc2s1)[Se]Cc1ccccc1)c1cc2ccccc2s1 | 21 | 49 | 77 | 37.9 | 87.9 | 62.92 | 6.51 | > 100 | > 100 | 30.5 | 58.4 | 86.3 | 37.9 | 87.9 | 62.9 | 14.9 | 42.8 | 70.6
3 | C[Se]/C(=N\C(=O)c1ccc2c(c1)OCO2)NC(=O)c1ccc2c(c1)OCO2 | 5.84 | 23.6 | 73.1 | 5.58 | > 100 | 45.97 | 0.53 | > 100 | > 100 | 4.24 | 36.8 | > 100 | 0.99 | > 100 | 52.8 | 9.23 | 46.3 | 85.2
4 | O=C(/N=C(/NC(=O)c1csc([N+](=O)[O-])c1)[Se]Cc1ccccc1)c1csc([N+](=O)[O-])c1 | 34.1 | 62.8 | 91.6 | 24.4 | 83.76 | 54.1 | 9.25 | > 100 | > 100 | 35.9 | 69.2 | > 100 | 24.4 | 83.8 | 54.1 | 23.5 | 55.8 | 88.2
5 | O=C(/N=C(/NC(=O)c1c2ccccc2nc2ccccc12)[Se]Cc1ccccc1)c1c2ccccc2nc2ccccc12 | 30.4 | 64.5 | 98.5 | 53.7 | > 100 | 88.14 | 26.9 | > 100 | > 100 | 42.3 | 77.4 | > 100 | 53.7 | > 100 | 88.1 | 9.6 | 44.5 | 80.7
6 | CS/C(=N\C(=O)c1sccc1Cl)NC(=O)c1sccc1Cl | 65.2 | > 100 | > 100 | 0.09 | 64.11 | 23.72 | 35.6 | > 100 | > 100 | 24.7 | 57.4 | 90.1 | 10.3 | > 100 | 57.1 | 37 | 78.9 | > 100
7 | O=C(/N=C(/NC(=O)c1cnc2ccccc2c1)[Se]Cc1ccccc1)c1cnc2ccccc2c1 | 8.54 | 48.9 | 90.3 | 23.6 | > 100 | > 100 | 26.1 | > 100 | > 100 | 34.8 | > 100 | > 100 | 23.6 | > 100 | > 100 | 29.3 | 72.6 | > 100
8 | CS/C(=N\C(=O)c1csc([N+](=O)[O-])c1)NC(=O)c1csc([N+](=O)[O-])c1 | 63.4 | > 100 | > 100 | 1.55 | 75.14 | 21.35 | 51.8 | > 100 | > 100 | 41.5 | 82.5 | > 100 | 44.6 | > 100 | 78.1 | 56.9 | 98.7 | > 100
9 | C[Se]/C(=N\C(=O)c1c2ccccc2nc2ccccc12)NC(=O)c1c2ccccc2nc2ccccc12 | 22.3 | 52.4 | 82.5 | 18.2 | 88.31 | 53.28 | 7.63 | > 100 | > 100 | 41.3 | 80.1 | > 100 | 73.9 | > 100 | > 100 | 27.2 | 61 | 94.8
10 | COc1cc([C@@H]2c3cc4c(cc3[C@@H](O[C@@H]3O[C@@H]5CO[C@@H](C)O[C@H]5[C@H](O)[C@H]3O)[C@H]3COC(=O)[C@H]23)OCO4)cc(OC)c1O [ETOPOSIDE] | – | – | – | – | – | – | 31.6 | > 100 | > 100 | 0.63 | 3.98 | 79.4 | 19.9 | – | > 100 | 12.6 | > 100 | > 100
11 | O=C(/N=C(/NC(=O)c1cccs1)[Se]Cc1ccccc1)c1cccs1 | 34.7 | 58.1 | 81.5 | 72.5 | > 100 | > 100 | 55.1 | > 100 | > 100 | 49.9 | > 100 | > 100 | 72.5 | > 100 | > 100 | 29.5 | 58.5 | 87.4
12 | COc1cccc2c1C(=O)c1c(O)c3c(c(O)c1C2=O)C[C@@](O)(C(=O)CO)C[C@@H]3O[C@H]1C[C@H](N)[C@H](O)[C@H](C)O1 [DOXORUBICIN] | – | – | – | – | – | – | 0.2 | 25.4 | 25.4 | 0.25 | 3.16 | 19.9 | 0.02 | – | 5.01 | 0.1 | 5.01 | 19.9
13 | CS/C(=N\C(=O)c1c2ccccc2nc2ccccc12)NC(=O)c1c2ccccc2nc2ccccc12 | 90.2 | > 100 | > 100 | 1 | > 100 | > 100 | 69.2 | > 100 | > 100 | 51.1 | 87.3 | > 100 | 27.7 | > 100 | > 100 | 45 | 76 | > 100
14 | O=C(/N=C(/NC(=O)c1sccc1Cl)[Se]Cc1ccccc1)c1sccc1Cl | 4.42 | 45.5 | > 100 | 3.68 | > 100 | 28.33 | 6.51 | > 100 | > 100 | 52.7 | > 100 | > 100 | 3.68 | > 100 | 28.3 | 7.63 | 95.8 | > 100
15 | CS/C(=N\C(=O)c1ccc2c(c1)OCO2)NC(=O)c1ccc2c(c1)OCO2 | 61.4 | > 100 | > 100 | 1.01 | 9.05 | 5.03 | 46.4 | > 100 | > 100 | 28.7 | 54.5 | 80.4 | 24.6 | 94.8 | 59.7 | 68 | > 100 | > 100
16 | CS/C(=N\C(=O)c1cc2ccccc2s1)NC(=O)c1cc2ccccc2s1 | 15.8 | 53 | 75.8 | 0.02 | 54.56 | 5.6 | 16.8 | 88.2 | 88.2 | 8.58 | 39.4 | 72.5 | 9.51 | 78.5 | 43.4 | 34.7 | 66.6 | 98.6
17 | CN(Cc1cnc2nc(N)nc(N)c2n1)c1ccc(C(=O)N[C@@H](CCC(=O)O)C(=O)O)cc1 [METHOTREXATE] | – | – | – | – | – | – | 0.04 | > 100 | 0.03 | 0.1 | > 100 | > 100 | 0.06 | – | > 100 | 0.03 | > 100 | > 100
18 | CC(=O)O[C@H]1C(=O)[C@@]2(C)[C@H]([C@H](OC(=O)c3ccccc3)[C@]3(O)C[C@H](OC(=O)[C@H](O)[C@@H](NC(=O)c4ccccc4)c4ccccc4)C(C)=C1C3(C)C)[C@]1(OC(C)=O)CO[C@@H]1C[C@@H]2O [PACLITAXEL] | – | – | – | – | – | – | 0.003 | 79.4 | 79.4 | 0.004 | 12.6 | > 100 | 0.003 | – | > 100 | 0.004 | 15.8 | > 100
